For one compound, IC50 results are on record in ChEMBL document CHEMBL4049456, “Identification of 4-(Aminomethyl)-6-(trifluoromethyl)-2-(phenoxy)pyridine Derivatives as Potent, Selective, and Orally Efficacious Inhibitors of the Copper-Dependent Amine Oxidase, Lysyl Oxidase-Like 2 (LOXL2)” (J Med Chem, 2017).

The target of this assay is T1, Lysyl oxidase homolog 3 (Homo sapiens, UniProt P58215).
T1 sequence (P58215 whole entry): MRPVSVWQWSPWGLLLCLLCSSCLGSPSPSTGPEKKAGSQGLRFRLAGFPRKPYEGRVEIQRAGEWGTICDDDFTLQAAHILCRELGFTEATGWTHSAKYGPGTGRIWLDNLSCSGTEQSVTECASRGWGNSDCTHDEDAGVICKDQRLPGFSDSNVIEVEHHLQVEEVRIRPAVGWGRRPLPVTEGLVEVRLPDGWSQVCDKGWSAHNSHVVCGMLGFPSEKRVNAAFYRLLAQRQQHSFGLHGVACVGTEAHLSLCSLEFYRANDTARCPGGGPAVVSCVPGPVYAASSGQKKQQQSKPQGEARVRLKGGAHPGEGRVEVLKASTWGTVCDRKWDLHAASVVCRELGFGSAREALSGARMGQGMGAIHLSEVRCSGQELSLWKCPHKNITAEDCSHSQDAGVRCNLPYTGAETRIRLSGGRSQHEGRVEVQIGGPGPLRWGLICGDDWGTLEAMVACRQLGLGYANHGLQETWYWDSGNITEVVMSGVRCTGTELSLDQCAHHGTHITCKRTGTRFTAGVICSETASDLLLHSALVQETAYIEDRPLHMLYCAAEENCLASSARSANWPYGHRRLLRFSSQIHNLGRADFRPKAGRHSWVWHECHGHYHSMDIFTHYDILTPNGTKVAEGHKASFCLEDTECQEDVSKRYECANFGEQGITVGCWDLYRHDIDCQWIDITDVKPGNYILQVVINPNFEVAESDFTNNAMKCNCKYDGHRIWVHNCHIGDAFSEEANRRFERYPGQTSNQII
Nature of the assay: Inhibition of recombinant human LOXL3 assessed as reduction of H2O2 production from oxidative deamination of DAP preincubated for 2 hrs followed by substrate addition measured every 2 mins for 1 hr by amplex red reagent-based fluorescence assay. The essentials:
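Purified recombinant human LOXL3 was preincubated with compound for 2 h, then H2O2 produced from DAP deamination was measured.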

What is called IC50 is the concentration that gives 50% inhibition. Take `Cl.NCc1cc(Oc2cccc(C(=O)N3C[C@@H](O)[C@H](F)C3)c2)nc(C(F)(F)F)c1` (racemic): the IC50 was found to be 1380 nM.
